Most compounds without a hit are left out; they make up all but 1.3% or so of the library.
PME-1 primary – PME-1 (human) inhibition | inhibition, % at 5.9 µM | Q9Y570 | recombinant PME-1, FP-Rh probe fluorescence polarization | hit rate 0.53% among 320,000;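 active = inhibition above the campaign mean of all compounds plus 3 SD, cut at about 26% in these data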;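 also: competitive labeling of PME-1 active site by serine hydrolase directed probe; 0% = PME-1 with DMSO and 100% = wells lacking PME-1 enzyme; inhibitors block probe labeling so polarization falls and inhibition rises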
Target sequence (Q9Y570 whole entry, looked up): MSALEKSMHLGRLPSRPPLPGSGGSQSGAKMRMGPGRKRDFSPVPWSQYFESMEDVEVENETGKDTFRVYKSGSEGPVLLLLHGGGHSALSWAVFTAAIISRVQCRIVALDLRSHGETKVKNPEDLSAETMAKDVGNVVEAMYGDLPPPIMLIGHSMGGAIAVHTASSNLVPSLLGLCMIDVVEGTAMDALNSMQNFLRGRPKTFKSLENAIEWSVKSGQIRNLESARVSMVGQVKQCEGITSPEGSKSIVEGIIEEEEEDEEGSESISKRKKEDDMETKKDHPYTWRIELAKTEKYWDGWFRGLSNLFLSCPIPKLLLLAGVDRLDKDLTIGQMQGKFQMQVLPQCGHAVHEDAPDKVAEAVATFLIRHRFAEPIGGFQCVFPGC
LYPLA2 counter – LYPLA2 (human) inhibition in PME1 counter-screen | hit rate 0.38% among 320,000 | AID 2177 | recombinant LYPLA2, FP-Rh probe fluorescence polarization | O95372 | inhibition, % at 5.9 µM;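 active = inhibition above the screen-wide mean plus 3 SD, limit set per campaign, cut at about 26% in these data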;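 also: 0% = LYPLA2 with DMSO and 100% = wells lacking LYPLA2 enzyme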
Fam108B inh – Fam108B inhibition, counter-screen for RBBP9 inhibitors | recombinant Fam108B, FP-Rh probe fluorescence polarization | inhibition, % at 9.51 µM | hit rate 0.33% among 300,000;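 active = inhibition above the screen mean inhibition plus 3 SD, computed separately per campaign, cut at about 18% in these data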;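 also: inhibitors lower polarization as less probe binds the enzyme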
LYPLA1 counter – counter-screen for PME1 inhibitors: inhibitors of human LYPLA1; hit rate 0.16% among 320,000; recombinant LYPLA1, FP-Rh probe fluorescence polarization; AID 2174; O75608; inhibition, % at 5.9 µM;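 active = inhibition above the mean of all tested compounds plus 3 SD, set per campaign, cut at about 14% in these data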;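 also: inhibitors block serine hydrolase probe labeling of LYPLA1 so polarization falls; 0% = enzyme with DMSO and 100% = wells lacking LYPLA1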
RBBP9 inh – blocks human serine hydrolase RBBP9 | O75884 | recombinant RBBP9, FP-Rh probe fluorescence polarization | inhibition, % at 7.94 µM | hit rate 0.2% among 220,000 | AID 1515;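 active = inhibition above the campaign mean of all tested compounds plus 3 SD, cut at about 14% in these data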;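 also: plate controls were DMSO wells with RBBP9 for no effect and wells lacking RBBP9 protein for full effect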
Target sequence (O75884 whole entry, looked up): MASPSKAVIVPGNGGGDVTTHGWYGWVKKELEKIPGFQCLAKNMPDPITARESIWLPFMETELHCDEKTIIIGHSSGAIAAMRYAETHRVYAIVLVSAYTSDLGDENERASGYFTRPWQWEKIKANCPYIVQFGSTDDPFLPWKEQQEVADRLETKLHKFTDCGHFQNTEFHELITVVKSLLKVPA
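Test system – recombinant human RBBP9 · Input – RBBP9 2.5 µM in dispensing solution, pre-mixing · Medium – Tris buffer pH 8.0, NaCl, Pluronic · Schedule – preincubation 30 min plus labeling 45 min at 25 °C · Measured by – fluorescence polarization · Measure – % inhibition · Controls – DMSO and no-protein wells · Replicates – one well per compound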
PAD4 inh – blocks human protein arginine deiminase 4. recombinant PAD4, RCA probe fluorescence polarization. inhibition, % at 6.36 µM. hit rate 0.41% among 330,000;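 active = percent inhibition above a cutoff equal to the mean of all tested compounds plus 3 SD, cut at about 15% in these data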;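 also: 0% = PAD4 with RCA probe and DMSO and 100% = probe without PAD4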
PAD4 confirm – PAD4 (human) inhibition, confirmed; shares compounds with PAD4 inh; recombinant PAD4, RCA probe fluorescence polarization; inhibition, % at 6.36 µM; hit rate 28% among 1,200; AID 488796;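 active = mean inhibition across replicates above the hit cutoff set by the earlier primary screen, cut at about 15% in these data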;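 also: inhibitors block active-site labeling by the probe so polarization falls; 0% = PAD4 with probe and DMSO and 100% = probe without PAD4 enzyme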
* hit, by the source's call; . = no result given.

SMILES	PME-1 primary	LYPLA2 counter	Fam108B inh	LYPLA1 counter	RBBP9 inh	PAD4 inh	PAD4 confirm
Cc1ccccc1C(=O)N1CCN(CCNC(=O)C(=O)Nc2ccc(Br)cc2)CC1	4.7	-6.0	4.6	-1.5	.	-5.9	.
O=C(CCCN1CCC(O)(c2ccc(Br)cc2)CC1)c1ccc(F)cc1	9.4	18.2	6.5	1.8	.	2.4	.
Cc1ccc(NC(=O)CC2S/C(=N/N=C3/NC(=O)CS3)NC2=O)cc1 (stereo not drawn)	-10.8	-1.3	2.3	-0.4	-0.4	-1.0	.
S=c1[nH]nc(-c2cc(-c3ccccc3)n[nH]2)n1/N=C/c1cccc(Cl)c1	24.4	2.5	3.8	-3.0	-5.7	15.5*	9.3
O=C1CC(Nc2ccc(N3CCOCC3)cc2)C(=O)N1Cc1ccccc1 (stereo not drawn)	5.5	9.8	0.1	3.6	1.8	35.5*	-1.1
C=CCNc1nc(Nc2ccc(-c3nc4ccccc4o3)cc2)nc(N2CCOCC2)n1	-27.5	-32.7	-16.5	-18.6	-21.3	-2.1	.
CCCn1c2ccccc2c2cnn(CC(=O)NCCCN3CCN(c4ccccc4)CC3)c(=O)c21	-0.3	8.6	2.1	-0.7	.	-0.1	.
CC(C)[C@H](N)c1nnc(SCC(=O)c2ccc(Cl)cc2)o1	-0.7	-0.6	0.9	-1.3	-1.7	15.4*	3.4
COc1ccccc1-c1nc2c3ccccc3nc(=S)n2[nH]1	-4.7	2.5	1.9	-1.2	.	5.2	.
O=C1c2ccccc2-c2cccc(C(=O)N3CCCCC3)c21	6.8	1.3	1.3	0.7	-6.5	1.6	.
Fc1ccc(Cn2c(SCc3ccc(F)c(C(F)(F)F)c3)nnc2C(F)(F)F)cc1	-1.3	1.5	7.0	-2.5	-7.3	23.2*	-2.6
CC(C)c1ccc(N=c2c([N+](=O)[O-])nn(-c3ccc4c(c3)OCCO4)n2O)cc1	6.1	8.1	-2.1	-4.2	-3.4	18.5*	1.9
CC(C)(C)c1ccc(-n2ncc3c2CCCC3NC(=O)C2=NNC(=O)CC2)cc1 (stereo not drawn)	-4.6	16.5	2.4	5.4	.	2.4	.
CCOC(=O)C1=C(C)N=c2s/c(=C/c3ccc(OCC(=O)O)cc3)c(=O)n2C1c1cc(OC)c(OC)c(OC)c1 (stereo not drawn)	-9.9	-3.4	-1.8	-1.2	.	25.0*	4.2
CCSc1ccc([C@@H]2[C@H]3C(=O)N(C)C(=O)[C@H]3[C@]3(C(=O)OC)CCCCN23)cc1OC	-3.3	1.7	7.7	-1.2	.	-2.3	.
O=C(NC1(O)C(=O)c2ccccc2C1=O)c1c(Cl)cccc1Cl	10.0	1.1	4.7	-2.3	0.5	24.4*	36.9*
Cc1ccccc1C(O)c1ccccn1 (stereo not drawn)	0.6	1.8	3.7	-1.6	-7.1	-0.1	.
Cc1cc2oc(=O)sc2cc1NS(=O)(=O)c1cccc2cccnc12	3.2	-3.5	2.3	-5.9	.	33.8*	19.2*
CC(C)Nc1nnc(SCC(=O)Nc2sccc2C#N)s1	4.9	-10.5	.	-10.3	.	-4.8	.
Cc1onc(C(=O)N2CCOCC2)c1[N+](=O)[O-]	3.8	1.5	1.1	-0.6	-7.0	21.8*	19.2*
COC(=O)c1cc(NC(=O)Cc2ccc(OC)cc2)cc(C(=O)OC)c1	-0.3	21.8	3.3	-0.1	-0.6	21.1*	17.4*
Nn1c(SCC(=O)Nc2nc3ccccc3s2)nncc1=O	3.3	-3.7	5.3	-0.3	-5.1	21.8*	38.7*
CCOC(=O)c1sc2nc(CSc3ccccc3)nc(N3CCC(C(N)=O)CC3)c2c1C	2.0	-0.3	0.6	-0.6	-2.6	39.9*	-0.9
O=C(/C=C/c1ccco1)N1CCN(S(=O)(=O)/C=C/c2ccccc2)CC1	1.4	-2.5	-1.3	1.7	-3.1	-4.3	.
CC(=O)Nc1ccc(N/C=C/C(=O)c2ccco2)cc1	4.6	-1.3	-0.2	1.2	-3.4	-3.9	.
SMILES	PME-1 primary	LYPLA2 counter	Fam108B inh	LYPLA1 counter	RBBP9 inh	PAD4 inh	PAD4 confirm
COc1ccc(Br)cc1CNc1ccc(O)cc1	29.4*	8.8	4.3	14.0	-1.8	28.3*	1.7
Cc1cccc(NC2=C/C(=N/S(=O)(=O)c3cccs3)c3ccccc3C2=O)c1	15.6	6.9	17.0	2.5	-1.3	27.9*	40.3*
CN(C)c1cccc(O)c1	-6.0	6.7	.	1.2	.	21.8*	2.1
Cc1[nH]n(-c2ccccc2)c(=O)c1C(c1cccc([N+](=O)[O-])c1O)c1c(C)[nH]n(-c2ccccc2)c1=O	1.6	2.3	5.8	-2.2	-2.4	64.4*	-1.0
COc1cc(C(=O)N2CCN(C(=O)c3ccccc3)CC2)cc(OC)c1OC	3.5	-5.3	-0.2	0.5	-6.4	4.7	.
Cc1ccc2c(c1)c(=O)c1c3n2CCN(C(=O)CCl)C3CC1 (stereo not drawn)	4.4	1.0	9.6	1.1	2.9	30.0*	-0.8
COc1ccc(CCn2c(N)c(C#N)c3nc4ccccc4nc32)cc1OC	33.6*	6.2	4.0	0.2	-1.0	24.2*	-11.2
CC(C)(C)OC(=O)N1CCCN(C(=O)Nc2ccc(C(F)(F)F)cc2)CC1	0.6	2.6	-5.4	4.0	-2.6	4.6	.
CCCC1OC23CCCCC2C(C#N)(C(=N)O3)C1(C#N)C#N (stereo not drawn)	5.2	6.0	-0.7	3.8	6.9	16.7*	5.9
CC(C)c1ccc(OCc2nc(-c3ccccn3)no2)c(Br)c1	-7.9	12.3	-2.3	1.5	-3.6	20.2*	-3.2
COC(=O)c1ccccc1S(=O)(=O)NNC(=O)C12CC3CC(CC(C3)C1)C2	.	.	.	.	.	-4.5	.
Cc1[nH]c2ccccc2c1/C=N/Nc1nncn1N	3.5	1.0	-1.6	-0.2	3.8	34.7*	6.6
COc1cccc(CNC(=O)CCNC(=O)c2ccccc2OC)c1	-3.5	-2.6	2.4	0.0	.	1.9	.
COc1ccc(Br)cc1/C=N/n1c(COc2ccccc2)n[nH]c1=S	0.3	-2.6	0.1	-2.7	.	-4.1	.
OC(CN1CCC(Cc2ccccc2)CC1)c1ccccc1 (stereo not drawn)	-8.1	2.1	4.8	-2.3	.	8.1	.
O=C(CN1CCCCC1)Nc1ccc(C(F)(F)F)cc1Cl	-6.3	-2.9	-1.8	-0.5	6.7	18.1*	-5.5
CCc1c(C)sc(NC(=O)c2cc(-c3ccco3)on2)c1C#N	4.1	-2.3	4.6	0.3	-9.5	-4.1	.
Cc1noc(NS(=O)(=O)c2ccc(NC(=O)CSc3nc4ccccc4s3)cc2)c1C	4.6	1.9	0.5	-1.1	-4.7	19.2*	-5.0
Cc1cc(=O)n(CCCc2ccccc2)[nH]1	-0.1	-3.1	-4.4	-2.9	.	29.0*	-4.6
CCOC(=O)c1ccc(-n2[nH]c(-c3ccccc3)cc2=O)cc1	8.6	9.5	0.3	4.3	-1.8	40.0*	-16.2
O=[N+]([O-])c1cc(Br)c(Nc2ccccc2)c([N+](=O)[O-])c1	18.4	12.9	4.2	7.7	.	18.2*	19.8*
